Tests used:
[1] = Partition coefficient (logP); format: physicochemical; settings: octanol/water; read-out: logP
Method in brief: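 Lipophilicity was measured by reversed-phase HPLC. Mobile phase was methanol/0.005 M phosphate buffer pH 4 (60/40) with 0.1% SDS and 0.1 M NaClO4, at 23.0 ± 0.5 °C, with UV detection at 205 nm.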

[2] = species on record: Cavia porcellus; test: In vitro activity in guinea pig atria as the functional refractory period (FRP), which is the shortest interval between a double stimulus causing a double contraction.
Method in brief: (§1)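 Isolated guinea pig atria in oxygenated buffer at 35 °C. Right atria beat spontaneously; left atria were paced at 2 Hz with 1 ms rectangular pulses and isometric contractions were recorded. Cumulative concentration–response curves were run with up to five concentrations. EC75/EC125 is the concentration giving a 25% decrease/increase from the predrug value, reported as the geometric mean of individual ECs.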

[3] = species on record: Cavia porcellus; test: In vitro activity in guinea pig atria was measured as rate of spontaneously beating right atrium (SR) which reflects the activity of the sinus node; format: functional; settings: Cardiac atrium; method in brief: as §1
[4] = species on record: Cavia porcellus; test: Score point for the selectivity versus additional effect FRP.; format: functional
[5] = species on record: Cavia porcellus; test: Score value indicates decrease of the sinus rate; format: functional
[6] = species on record: Cavia porcellus; test: Score value indicates selectivity versus the decrease in force of contraction; format: functional
[7] = species on record: Cavia porcellus; test: Sum of the scores of decrease of the sinus rate and selectivity versus the decrease in force of contraction; format: functional
[8] = tested on: Rattus norvegicus; test: In vivo activity in anesthetized rat was measured as the R alpha T-interval of the rat ECG which reflects the time from ventricular excitation to recovery; format: functional, Cardiac ventricle
Method in brief: (§2)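 Male Wistar rats (280–360 g) under urethane (1.25 g/kg ip), intubated and breathing spontaneously. Femoral arterial pressure was recorded with needle-electrode ECG, analysed every 30 s. Compound was given by continuous femoral-vein infusion at 0.1 mL/min, with concentration raised tenfold every 10 min (3 doses). ED75/ED125 is the dose giving a 25% decrease/increase from the predrug value, reported as the geometric mean of individual EDs.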

[9] = tested on: Rattus norvegicus; test: In vivo activity in anesthetized rat was measured as the diastolic arterial pressure which provides information on the peripheral resistance of the cardiovascular system and selectivity regarding bradycardia; format: functional, Artery; method in brief: as §2
[10] = tested on: Rattus norvegicus; test: In vivo activity in anesthetized rat was measured as heart rate which provides information on in vivo bradycardic activity; format: functional; method in brief: as §2
[11] = species on record: Rattus norvegicus; test: Score point for the selectivity versus additional effect R&T interval.; format: functional
[12] = species on record: Rattus norvegicus; test: Score value indicates desire effect on heart rate; format: functional
[13] = species on record: Rattus norvegicus; test: Score value indicates selectivity against the undesired effect on diastolic blood pressure; format: functional, Artery
[14] = Selectivity quotient (F75/SR75); # means very high (estimated); format: functional
Method in brief: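 Isolated atria in oxygenated buffer at 35 °C. Spontaneously beating right atria gave sinus rate; left atria paced at 2 Hz with 1 ms rectangular pulses gave isometric force of contraction. Cumulative concentration-response curves used up to five concentrations. EC75 (25% decrease from predrug value) was taken as the geometric mean of individual values. Quotient is F75/SR75.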

[15] = species on record: Cavia porcellus; test: Selectivity quotient (FRP125/SR75); format: functional
Method in brief: (§3)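 Atrial selectivity quotients were calculated from the guinea pig atrial EC values as F75/SR75 and FRP125/SR75.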

[16] = species on record: Rattus norvegicus; test: Total score (SS)
[17] = species on record: Rattus norvegicus; test: Selectivity quotient (DAP125/HR75)
[18] = species on record: Rattus norvegicus; test: Selectivity quotient (R&T125/HR75)
[19] = Selectivity quotient (DAP125/HR75); # means very high (estimated); format: functional
Method in brief: (§4)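 Male Wistar rats (280–360 g), urethane-anesthetized (1.25 g/kg ip), breathing spontaneously. Femoral artery pressure gave diastolic pressure; subcutaneous needle ECG gave heart rate and RαT interval (R onset to T apex), analyzed every 30 s. Femoral vein infusion at 0.1 mL/min, concentration raised tenfold every 10 min (3 doses). ED75/ED125 (25% change from predrug) were geometric means; quotients DAP125/HR75 and RαT125/HR75.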

[20] = species on record: Cavia porcellus; test: Selectivity quotient (F75/SR75); format: functional; method in brief: as §3
[21] = species on record: Cavia porcellus; test: In vitro activity in guinea pig atria was measured as the peak force of contraction (F) of a stimulated left atrium; format: functional; settings: Cardiac atrium; method in brief: as §1
[22] = Selectivity quotient (R&T125/HR75); # # means very low (estimated); format: functional; method in brief: as §4
[23] = Selectivity quotient (FRP125/SR75); # # means very low (estimated); format: functional

SMILES | logP [1] | EC125 [2] | EC75 [3] | Score [4] | Score [5] | Score [6] | Score [7] | ED125 [8] | ED125 [9] | ED75 [10] | Score [11] | Score [12] | Score [13] | Selectivity quotient [14] | Selectivity quotient [15] | total score (SS) [16] | Selectivity quotient [17] | Selectivity quotient [18] | Selectivity quotient [20] | EC75 [21] | other results
CCCN1CC2CN(CCC)CC(C1)C2(CC)CC | 3.85 | 1.52 µM | 3.53 µM | 4 | 3 | 0 | 3 | 2.1 µM/kg | 10 µM/kg | 12 µM/kg | 5 | 4 | -3 | # | 0.43 | 1 | 0.8 | 0.18 |  |  | 
CCCCN1CC2CN(CC(C)C)CC(C1)C2(C)C | 3.7 | 0.82 µM | 3.07 µM | 4 | 4 | 0 | 4 | 0.73 µM/kg | >41 µM/kg | 5.7 µM/kg | 5 | 5 | -1 | # | 0.27 | 4 | >7 | 0.13 |  |  | 
C1CCC2(C1)C1CN(CC3CC3)CC2CN(CC2CC2)C1 [TEDISAMIL] | 4.19 | 0.76 µM | 1.3 µM | 3 | 5 | 0 | 5 | 2.5 µM/kg |  | 5.3 µM/kg | 4 | 5 | 0 |  | 0.56 | 5 |  | 0.47 | 37.6 | 49 µM | Selectivity quotient [19]: #
CCC1(C)C2CN(CC3CCCCC3)CC1CN(CC1CCCCC1)C2 (stereo not given) | 6.65 | 0.68 µM | 6.2 µM | 5 | 3 | -6 | -3 | 5.5 µM/kg |  |  | 3 | 4 | 0 |  | 0.11 | 4 |  | 0.5 | 0.76 | 4.69 µM | Selectivity quotient [19]: #
CCCCCCN1CC2CN(CCCCCC)CC(C1)C2(CC)CCCC (stereo not given) | 8.26 | 1.27 µM | 0.6 µM | 2 | 6 | -4 | 2 | 4 µM/kg |  |  | 6 | 0 | -3 |  | 2.12 | -3 | 1 |  | 2.32 | 1.39 µM | Selectivity quotient [22]: very low
CCCCCCN1CC2CC(CN(C)C2)C1 | 3.18 | 1.4 µM |  | 6 | 0 | -5 | -5 | 8.4 µM/kg |  | 46 µM/kg | 5 | 1 | -3 |  |  | -2 | 1 | 0.18 | 1 | 83.8 µM | Selectivity quotient [23]: very low

Source: ChEMBL document CHEMBL1131456, “Synthesis, pharmacological characterization, and quantitative structure-activity relationship analyses of 3,7,9,9-tetraalkylbispidines: derivatives with specific bradycardic activity” (J Med Chem, 1998)
